Measurements: ChEMBL document CHEMBL1141405, “Design and synthesis of novel sulfonamide-containing bradykinin hB2 receptor antagonists. 2. Synthesis and structure-activity relationships of alpha,alpha-cycloalkylglycine sulfonamides” (J Med Chem, 2007)
pKi: −log10 of the molar value.

Key:
B2 bradykinin receptor [1] = molecular target: T1, B2 bradykinin receptor (Homo sapiens, UniProt P30411); experiment: Displacement of [3H]BK from human bradykinin B2 receptor transfected in CHO cells; assay type: cell-based
T1 sequence (P30411 whole entry): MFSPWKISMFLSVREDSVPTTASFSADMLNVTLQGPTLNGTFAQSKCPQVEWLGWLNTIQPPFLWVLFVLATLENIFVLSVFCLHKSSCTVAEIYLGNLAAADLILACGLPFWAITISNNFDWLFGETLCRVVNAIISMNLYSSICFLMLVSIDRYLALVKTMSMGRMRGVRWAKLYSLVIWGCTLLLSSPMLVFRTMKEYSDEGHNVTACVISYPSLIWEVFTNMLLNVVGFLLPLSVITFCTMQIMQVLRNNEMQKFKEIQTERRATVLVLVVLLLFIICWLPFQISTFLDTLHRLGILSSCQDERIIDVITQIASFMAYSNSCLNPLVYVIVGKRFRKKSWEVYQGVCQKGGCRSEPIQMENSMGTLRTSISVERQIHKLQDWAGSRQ
Method in brief: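 pKi from inhibition of specific [3H]-BK binding to membrane preparations of CHO cells stably transfected with the human B2 receptor.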

B2 bradykinin receptor [2] = molecular target: T1, B2 bradykinin receptor; experiment: Antagonist potency at human bradykinin B2 receptor assessed as effect on inositol monophosphate accumulation in CHOdhfr- cells; assay type: functional, cell-based; conditions: read-out: pA2 (converted)
Method in brief: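 pA2 derived from antagonism of bradykinin-stimulated inositol monophosphate accumulation in CHOdhfr- cells stably transfected with the human B2 receptor.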

B1 bradykinin receptor = molecular target: T2, B1 bradykinin receptor (Homo sapiens, UniProt P46663); experiment: Binding affinity to human bradykinin B1 receptor
T2 sequence (P46663 whole entry): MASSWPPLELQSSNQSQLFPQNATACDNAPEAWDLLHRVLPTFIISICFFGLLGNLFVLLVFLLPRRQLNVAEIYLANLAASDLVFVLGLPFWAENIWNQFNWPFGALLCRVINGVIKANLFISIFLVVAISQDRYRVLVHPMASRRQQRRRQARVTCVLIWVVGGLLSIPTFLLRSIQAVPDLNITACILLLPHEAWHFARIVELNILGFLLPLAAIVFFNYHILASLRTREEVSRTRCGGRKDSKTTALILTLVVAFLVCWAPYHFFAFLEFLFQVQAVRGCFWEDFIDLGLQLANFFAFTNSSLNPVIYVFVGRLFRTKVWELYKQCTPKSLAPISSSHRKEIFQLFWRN

[3] = molecular target: T3, B2 bradykinin receptor (Cavia porcellus) (UniProt O70526); experiment: Inhibition of BK-induced bronchoconstriction in Dunkin Hartley guinea pig at 100 nmol/kg, it; assay type: functional; design: scale not given: the % may be the effect or the level left
T3 sequence (whole entry): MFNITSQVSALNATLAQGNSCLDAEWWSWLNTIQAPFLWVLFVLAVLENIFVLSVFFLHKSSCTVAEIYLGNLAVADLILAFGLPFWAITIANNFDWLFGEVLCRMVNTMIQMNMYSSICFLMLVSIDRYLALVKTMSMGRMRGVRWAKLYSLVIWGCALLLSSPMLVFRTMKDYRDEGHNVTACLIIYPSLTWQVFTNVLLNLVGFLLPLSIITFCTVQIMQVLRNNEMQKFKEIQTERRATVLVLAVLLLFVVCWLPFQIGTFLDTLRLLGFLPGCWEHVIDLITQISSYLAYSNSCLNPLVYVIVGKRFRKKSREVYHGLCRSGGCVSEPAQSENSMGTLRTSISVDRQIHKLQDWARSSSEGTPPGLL
Method in brief: (§1)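 Compound was given intratracheally to anaesthetized guinea pigs. Five min later, BK (10 nmol/kg iv) challenge was given and repeated every 30 min for 210 min. Pulmonary insufflation pressure was monitored. Result is Σ%: residual BK response as % of basal, normalized to control at 5–210 min time points, expressed as % of theoretical maximum.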

[4] = molecular target: T3, B2 bradykinin receptor (Cavia porcellus); experiment: Effect on BK-induced hypotension in Dunkin Hartley guinea pig at 100 nmol/kg, it; assay type: functional
Method in brief: as §1, with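 “Blood” for “Pulmonary insufflation”, “each observation” for “5–210 min”, “(5–210 min),” for “points,”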

B2 bradykinin receptor [5] = molecular target: T4, B2 bradykinin receptor (Cavia porcellus, UniProt O70526); experiment: Antagonist potency on BK-induced contraction of guinea pig ileum longitudinal smooth muscle; assay type: functional, tissue-based; conditions: read-out: pA2 (converted)
T4 sequence (O70526 whole entry): T3 sequence (whole entry)

[6] = molecular target: T3, B2 bradykinin receptor (Cavia porcellus); experiment: Inhibition of BK-induced bronchoconstriction in Dunkin Hartley guinea pig at 300 nmol/kg, it; assay type: functional; design: scale not given: the % may be the effect or the level left; method in brief: as §1
[7] = molecular target: T3, B2 bradykinin receptor (Cavia porcellus); experiment: Effect on BK-induced hypotension in Dunkin Hartley guinea pig at 300 nmol/kg, it; assay type: functional
Method in brief: as §1, with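 “Blood” for “Pulmonary insufflation”, “each observation” for “5–210 min”, “(5–210 min),” for “points,”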

Compound	pKi (B2 bradykinin receptor [1])	Kb (B2 bradykinin receptor [2]) [nM]	pKi (B1 bradykinin receptor)	Activity [3] [%]	Activity [4] [%]	Kb (B2 bradykinin receptor [5]) [nM]	Activity [6] [%]	Activity [7] [%]
Cc1cc(C)c2cccc(OCc3c(Cl)ccc(S(=O)(=O)NC4(C(=O)N5CCN(C(=O)[C@@H](N)CCC[N+](C)(C)C)CC5)CCSCC4)c3Cl)c2n1	10.30	0.158	< 5.00	59	89			
Cc1cc(C)c2cccc(OCc3c(Cl)ccc(S(=O)(=O)NC4(C(=O)N5CCN(C(=O)CCCCCNC(=N)N)CC5)CCCC4)c3Cl)c2n1	8.90	2	< 5.00					
Cc1cc(C)c2cccc(OCc3c(Cl)ccc(S(=O)(=O)NC4(C(=O)N5CCN(C(=O)CCCCC[N+](C)(C)C)CC5)CCCC4)c3Cl)c2n1		5.01	< 5.00					
Cc1cc(C)c2cccc(OCc3c(Cl)ccc(S(=O)(=O)NC4(C(=O)N5CCN(C(=N)NCCCN(C)C)CC5)CCCC4)c3Cl)c2n1	9.20	0.501	< 5.00				24	69
Cc1cc(C)c2cccc(OCc3c(Cl)ccc(S(=O)(=O)NC4(C(=O)N5CCN(C(=O)[C@@H](N)CCC[N+](C)(C)C)CC5)CCNCC4)c3Cl)c2n1	9.30	1.58	< 5.00					
Cc1cc(C)c2cccc(OCc3c(Cl)ccc(S(=O)(=O)NC(C)(C)C(=O)N4CCN(C(=O)C[C@@H](N)CCCN(C)C)CC4)c3Cl)c2n1			< 5.00			0.1	20	63
Cc1cc(C)c2cccc(OCc3c(Cl)ccc(S(=O)(=O)NC4(C(=O)N5CCN(C(=O)[C@@H](N)CCC[N+](C)(C)C)CC5)CCN(C)CC4)c3Cl)c2n1	10.10	0.251	< 5.00	40	86			
Cc1cc(C)c2cccc(OCc3c(Cl)ccc(S(=O)(=O)NC4(C(=O)N5CCN(C(=O)[C@H](CCC[N+](C)(C)C)[N+](C)(C)C)CC5)CCCC4)c3Cl)c2n1	9.70	2.51	< 5.00					
Cc1cc(C)c2cccc(OCc3c(Cl)ccc(S(=O)(=O)NC4(C(=O)N5CCN(C(=O)C[C@@H](N)CCCNC(=N)N)CC5)CCCC4)c3Cl)c2n1		0.794	< 5.00	78	100			
CC(=O)N1CCC(NS(=O)(=O)c2ccc(Cl)c(COc3cccc4c(C)cc(C)nc34)c2Cl)(C(=O)N2CCN(C(=O)[C@@H](N)CCC[N+](C)(C)C)CC2)CC1	9.80	1.26	< 5.00					
Cc1cc(C)c2cccc(OCc3c(Cl)ccc(S(=O)(=O)NC(C)(C)C(=O)N4CCN(C(=O)[C@@H](N)CCCCN(C)C)CC4)c3Cl)c2n1			< 5.00			0.2	37	69
Cc1cc(C)c2cccc(OCc3c(Cl)ccc(S(=O)(=O)NC4(C(=O)N5CCN(C(=O)C[N+](C)(C)C)CC5)CCCC4)c3Cl)c2n1	9.40	5.01	< 5.00	54	91			
Cc1cc(C)c2cccc(OCc3c(Cl)ccc(S(=O)(=O)NC4(C(=O)N5CCN(C(=O)CCC[N+](C)(C)C)CC5)CCCC4)c3Cl)c2n1		2	< 5.00	65	83			
Cc1cc(C)c2cccc(OCc3c(Cl)ccc(S(=O)(=O)NC(C)(C)C(=O)N4CCN(C(=O)[C@@H](N)CCCN(C)C)CC4)c3Cl)c2n1			< 5.00			0.1	39	79
Cc1cc(C)c2cccc(OCc3c(Cl)ccc(S(=O)(=O)NC4(C(=O)N5CCN(C(=N)NCCC[N+](C)(C)C)CC5)CCCC4)c3Cl)c2n1	9.40	1.58	< 5.00				17	87

More lines, now with the values ahead:

pKi (B2 bradykinin receptor [1])	Kb (B2 bradykinin receptor [2]) [nM]	pKi (B1 bradykinin receptor)	Activity [3] [%]	Activity [4] [%]	Kb (B2 bradykinin receptor [5]) [nM]	Activity [6] [%]	Activity [7] [%]	Compound
9.60	1.58	< 5.00						Cc1cc(C)c2cccc(OCc3c(Cl)ccc(S(=O)(=O)NC4(C(=O)N5CCN(C(=O)CCCC[N+](C)(C)C)CC5)CCCC4)c3Cl)c2n1
10.00	0.631	< 5.00	61	90				Cc1cc(C)c2cccc(OCc3c(Cl)ccc(S(=O)(=O)NC4(C(=O)N5CCN(C(=O)[C@H](CCCCNC(=N)N)[N+](C)(C)C)CC5)CCCC4)c3Cl)c2n1
9.20	1.58	< 5.00			0.0398	21	51	Cc1cc(C)c2cccc(OCc3c(Cl)ccc(S(=O)(=O)NC4(C(=O)N5CCN(C(=O)C[C@@H](N)CCCN(C)C)CC5)CCCC4)c3Cl)c2n1
9.00	0.251	< 5.00			0.1	36	75	Cc1cc(C)c2cccc(OCc3c(Cl)ccc(S(=O)(=O)NC4(C(=O)N5CCN(C(=O)[C@@H](N)CCCCNC(=N)N)CC5)CCCC4)c3Cl)c2n1
9.70	6.31	< 5.00						Cc1cc(C)c2cccc(OCc3c(Cl)ccc(S(=O)(=O)NC4(C(=O)N5CCN(C(=O)[C@H](CCCC[N+](C)(C)C)[N+](C)(C)C)CC5)CCCC4)c3Cl)c2n1
	1.58	< 5.00	39	84				Cc1cc(C)c2cccc(OCc3c(Cl)ccc(S(=O)(=O)NC4(C(=O)N5CCN(C(=O)[C@H](CCCCN)[N+](C)(C)C)CC5)CCCC4)c3Cl)c2n1
9.50	2	< 5.00	45	87				Cc1cc(C)c2cccc(OCc3c(Cl)ccc(S(=O)(=O)NC4(C(=O)N5CCN(C(=O)[C@@H](N)CC[N+](C)(C)C)CC5)CCCC4)c3Cl)c2n1
9.70	3.16	< 5.00						Cc1cc(C)c2cccc(OCc3c(Cl)ccc(S(=O)(=O)NC4(C(=O)N5CCN(C(=O)[C@H](CCCCN(C)C)N(C)C)CC5)CCCC4)c3Cl)c2n1
9.50	2	< 5.00						Cc1cc(C)c2cccc(OCc3c(Cl)ccc(S(=O)(=O)NC4(C(=O)N5CCN(C(=O)[C@@H](N)CCCCN)CC5)CCCC4)c3Cl)c2n1
	1.26	< 5.00	35	94				Cc1cc(C)c2cccc(OCc3c(Cl)ccc(S(=O)(=O)NC4(C(=O)N5CCN(C(=O)[C@@H](N)CCCC[N+](C)(C)C)CC5)CCCC4)c3Cl)c2n1
9.90	1.26	< 5.00	72	94				Cc1cc(C)c2cccc(OCc3c(Cl)ccc(S(=O)(=O)NC4(C(=O)N5CCN(C(=O)C[C@H](CCCN)[N+](C)(C)C)CC5)CCCC4)c3Cl)c2n1
9.60	0.501	< 5.00	43	82				Cc1cc(C)c2cccc(OCc3c(Cl)ccc(S(=O)(=O)NC4(C(=O)N5CCN(C(=O)[C@H](CCCN)[N+](C)(C)C)CC5)CCCC4)c3Cl)c2n1
9.70	1.58	< 5.00	57	96				Cc1cc(C)c2cccc(OCc3c(Cl)ccc(S(=O)(=O)NC4(C(=O)N5CCN(C(=O)C[C@@H](N)CCC[N+](C)(C)C)CC5)CCCC4)c3Cl)c2n1
9.20	0.501	< 5.00	46	100				Cc1cc(C)c2cccc(OCc3c(Cl)ccc(S(=O)(=O)NC4(C(=O)N5CCN(C(=O)C[C@@H](N)CCCN)CC5)CCCC4)c3Cl)c2n1
10.30	0.501	< 5.00	24	100				Cc1cc(C)c2cccc(OCc3c(Cl)ccc(S(=O)(=O)NC4(C(=O)N5CCN(C(=O)[C@@H](N)CCC[N+](C)(C)C)CC5)CCCC4)c3Cl)c2n1
